# Assay outcomes: PubChem BioAssay, several laboratories
# RAM inhibit: inhibitors of the yeast RAM network, primary screen, dse1pr::URA3 reporter, 5-FOA selection; S. cerevisiae dse1pr::URA3 reporter, 5-FOA growth OD615, 2 d; analog-sensitive cbk1-as2 kinase mutant strain; inhibition, % at 50 µM; actives 1.8% (n = 190,000);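 active means inhibition above a set limit, 3 SD over mean compound inhibition, cut at about 8.4% in these data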;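 further: inhibition rescues growth on 5-FOA so higher OD means more RAM inhibition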
# ABCB1 block: ABCB1 efflux pump inhibitors, primary screen, cell-based, multiplex, flow cytometry, ABCG2 counter-screen. ATP-dependent translocase ABCB1 (Homo sapiens), P08183. CCRF-Adr cells, JC-1 efflux. inhibition, % at 6.6 µM. actives 0.067% (n = 190,000). AID 1326, 2008; in the data active means inhibition above about 40%;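 further: higher value means more JC-1 retained so stronger ABCB1 efflux block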
# Target sequence (P08183 whole entry, looked up): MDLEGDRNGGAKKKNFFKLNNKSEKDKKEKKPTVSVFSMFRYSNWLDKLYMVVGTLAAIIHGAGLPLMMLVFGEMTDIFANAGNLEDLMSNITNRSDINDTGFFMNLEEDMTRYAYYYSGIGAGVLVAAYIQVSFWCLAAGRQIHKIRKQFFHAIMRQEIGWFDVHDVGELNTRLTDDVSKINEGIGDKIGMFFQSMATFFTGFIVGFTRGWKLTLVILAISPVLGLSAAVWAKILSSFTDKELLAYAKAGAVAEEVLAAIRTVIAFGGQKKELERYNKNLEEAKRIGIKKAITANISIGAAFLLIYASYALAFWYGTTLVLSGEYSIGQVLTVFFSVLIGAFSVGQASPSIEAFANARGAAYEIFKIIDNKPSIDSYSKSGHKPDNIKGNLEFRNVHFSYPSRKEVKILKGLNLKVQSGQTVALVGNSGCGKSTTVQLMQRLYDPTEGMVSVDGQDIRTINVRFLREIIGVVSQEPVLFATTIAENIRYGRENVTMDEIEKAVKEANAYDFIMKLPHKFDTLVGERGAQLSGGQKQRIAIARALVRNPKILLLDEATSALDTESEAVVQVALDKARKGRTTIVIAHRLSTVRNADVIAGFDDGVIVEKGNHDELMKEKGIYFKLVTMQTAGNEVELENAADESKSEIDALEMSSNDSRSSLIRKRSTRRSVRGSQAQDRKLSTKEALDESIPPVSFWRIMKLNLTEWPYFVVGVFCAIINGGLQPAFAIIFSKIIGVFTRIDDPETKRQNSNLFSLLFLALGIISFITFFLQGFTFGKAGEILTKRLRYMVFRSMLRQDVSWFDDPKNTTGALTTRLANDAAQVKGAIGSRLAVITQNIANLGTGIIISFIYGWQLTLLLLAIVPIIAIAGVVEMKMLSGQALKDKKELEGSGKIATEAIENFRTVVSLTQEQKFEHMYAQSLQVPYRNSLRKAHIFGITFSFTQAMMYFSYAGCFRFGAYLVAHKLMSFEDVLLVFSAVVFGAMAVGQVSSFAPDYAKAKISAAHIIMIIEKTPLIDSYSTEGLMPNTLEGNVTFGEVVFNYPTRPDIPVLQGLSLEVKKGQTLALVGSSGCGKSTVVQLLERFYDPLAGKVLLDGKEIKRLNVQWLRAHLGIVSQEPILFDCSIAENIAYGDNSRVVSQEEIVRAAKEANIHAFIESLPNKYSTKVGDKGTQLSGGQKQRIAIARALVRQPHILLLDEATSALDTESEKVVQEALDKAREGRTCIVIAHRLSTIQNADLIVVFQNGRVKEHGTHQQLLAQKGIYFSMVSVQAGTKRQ
# WT yeast gro inh: growth inhibition of WT strain, primary screen, mitochondrial fusion inhibitor project, WT and mutant strains, chemical genetic. AID 1362, 2008. actives 2.1% (n = 190,000). mitochondrial fusion phenotypic screen. inhibition, % at 10 µM; in the data active means inhibition above about 58%; tested in S. cerevisiae
# ABCG2 block: ABCG2 efflux pump inhibitors, primary screen, multiplex with ABCB1, IgMXP3 cells, flow cytometry | JC-1 efflux | inhibition, % at 6.6 µM | actives 0.1% (n = 190,000) | Broad substrate specificity ATP-binding cassette transporter ABCG2 (Homo sapiens), Q9UNQ0 | AID 1325, 2008;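 active means inhibition above 80%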
#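 Incubation: cells with compound and JC-1, 10 min at 25 °C, rotating, no wash / Test system: IgMXP3 (ABCG2) plus far-red-tagged CCRF-Adr (ABCB1) cells / Compound dosing: one concentration, 6.6 µM final / Also added: JC-1 fluorescent substrate / Evaluation: efflux inhibition in percent versus controls / Detection: flow cytometry, 530 nm JC-1 signal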
# L major viab: Leishmania major promastigote growth inhibition, primary screen; AID 1063, 2008; inhibition, % at 10 µM; Leishmania major promastigotes, resazurin fluorescence viability; actives 9% (n = 200,000); in the data active means inhibition above about 50%;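 further: promastigotes grown with compound for 44 hours at 28 °C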
# RAM efflux-def: 5-FOA growth of efflux-deficient control yeast, dose response, counter-screen for RAM network inhibitor project, S. cerevisiae, OD615 | S. cerevisiae efflux-deficient reporter strain, 5-FOA growth OD615, 2 days | 1,200 tested, under 10 active | max inhibition, % | shares compounds with RAM inhibit; call rule not given here
# Numbers stand for hits; 0 = inactive; - = no result given. Shown are actives, neighbours in structure and some others; about 12% of the full set was active somewhere.
SMILES,RAM inhibit,ABCB1 block,WT yeast gro inh,ABCG2 block,L major viab,RAM efflux-def
Cc1ccc(C2(CCNS(=O)(=O)c3ccc(C)cc3)CCOC(C(C)C)C2)cc1 (stereo not drawn),15.0,0,0,0,63.5,0
COCCCNC(=O)c1ccc(Cn2c(=O)c3ccccc3n(Cc3ccc(C)cc3)c2=O)cc1,12.2,0,0,0,0,0
CN(C)CCCN(C(=O)COc1ccccc1)c1nc2ccc(F)cc2s1,0,0,0,0,0,-
CCOc1cc(/C=C(\C#N)C(=O)Nc2ccccc2[N+](=O)[O-])ccc1OCc1cccc2ccccc12,0,0,0,0,0,-
COc1ccc(/C=N/NC(=O)CN2CCSCC2)c(OC)c1,0,0,0,0,0,-
CCN1C(=O)C(CC(=O)Nc2ccc(OC)cc2)N(CCc2ccc(OC)cc2)C1=S (stereo not drawn),0,0,0,0,0,-
COC(=O)Cn1c(C)nc([N+](=O)[O-])c1Br,0,0,0,0,0,-
Cc1cc(C)c2sc(N(CCN(C)C)C(=O)c3cc(Cl)sc3Cl)nc2c1,0,0,0,0,0,-
O=S(=O)(c1ccccc1F)N(Cc1ccco1)Cc1nnc(-c2ccccc2Br)o1,17,0,0,0,65,0
Cc1ccc(S(=O)(=O)n2nc(-c3ccc(Cl)cc3)nc2NCc2ccco2)cc1,15,0,0,0,0,0
N#Cc1c(N)nc(SCc2ccccn2)c(C#N)c1-c1cccs1,12.1,0,0,0,0,0
O=C(COc1ccc(Cl)cc1Cl)Nc1ccccc1NS(=O)(=O)c1cccs1,0,0,0,0,0,-
C=CCn1c(SCC)nc2sc3c(c2c1=O)CCc1ccccc1-3,18,0,0,0,0,0
Cc1ccc(C(=O)Nc2cc([N+](=O)[O-])ccc2C)cc1,0,0,0,0,0,-
Cc1ccc(N2N=C(c3ccc(F)cc3)CC2c2ccco2)cc1 (stereo not drawn),12,0,0,0,0,0
O=C(COC(=O)c1ccco1)NCc1ccc(F)cc1,0,0,0,0,0,-
COc1cc(S(=O)(=O)Nc2ccccc2)ccc1N=Cc1c(C)[nH]n(-c2ccc(C)cc2)c1=O,13,0,0,0,0,0
Cc1ccccc1-c1nnn(CC(=O)Nc2ccc3c(c2)OCO3)n1,0,0,0,0,0,-
Cc1cc(NC(=O)CSc2nnc(-c3c[nH]c4ccccc34)n2-c2ccc(F)cc2)no1,0,0,0,0,0,-
Cc1cccc(N2C(=O)CC(N3CCN(c4cccc(C(F)(F)F)c4)CC3)C2=O)c1 (stereo not drawn),0,0,0,0,0,-
COc1ccccc1C(NC(=O)C1CCCCC1)c1c(O)ccc2ccccc12 (stereo not drawn),12,0,0,0,0,0
COc1cccc(/C=C/C(=O)Nc2ccc3c(c2)OCCO3)c1OC,0,0,0,0,0,-
CCc1nnc(NC(=O)c2ccc3nc(CC)c(CC)nc3c2)s1,0,0,0,0,0,-
O=C(Cc1ccccc1)Nc1ccc(N2CCOCC2)cc1N1CCOCC1,0,0,0,0,0,-
COc1cccc(-c2csc(N3CCN(C(=O)NC45CC6CC(CC(C6)C4)C5)CC3)n2)c1,0,0,0,0,0,-
SMILES,RAM inhibit,ABCB1 block,WT yeast gro inh,ABCG2 block,L major viab,RAM efflux-def
COc1cccc(CNC(=O)CN2C(=O)CC(c3ccccc3)=Nc3ccccc32)c1,12.6,0,0,0,0,0
CCCOC(=O)c1ccc(Oc2c(-c3ccc(OCC)cc3O)n[nH]c2C)cc1,15,0,0,0,0,0
CC(=O)Nc1ccc(S(=O)(=O)Nc2nc3ccccc3nc2Nc2ccc3ccccc3c2)cc1,15.9,0,0,0,0,0
Cc1cccc(Nc2nnc(SCC3CCCCO3)s2)c1 (stereo not drawn),14,0,0,0,0,0
CCn1cc(NC(=O)CCl)c(C)n1,0,0,0,0,0,-
COc1cc(CNn2c(C)n[nH]c2=S)cc(Cl)c1OCc1ccccc1,13,0,0,0,0,0
O=C(O)c1cc(N2N=C(C(F)(F)F)/C(=C/C=C/c3ccco3)C2=O)ccc1Cl,13.6,0,0,0,0,0
